Measured values published in paper PMC4800303 (British Journal of Cancer, 2016).
In brackets after ≈: the same amount, converted by molar mass.

Experiments:
[1] = tested on: BRAF-mutated (V600E/K) metastatic melanoma; details: pivotal phase III registration trial; ref Chapman et al., 2011; cited from earlier work
A375 xenograft tumours = assay: Tumour growth inhibition and tumour model in A375 xenograft tumours; assay type: in vivo, mice; details: continuous vemurafenib treatment; estimated
In short: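 A375 xenograft mice received vemurafenib 15 mg kg⁻¹ twice daily for 48 days to allow resistance. They then received abemaciclib 90 mg kg⁻¹ daily or continued vemurafenib for 28 days (n=8 per group), with vehicle controls (n=8). Tumour size was measured every 3–4 days for ∼13 weeks. Time to resistance was estimated by the tumour growth model with a modulator compartment.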

[2] = tested on: phospho-(thr202/tyr204)-ERK (pERK); assay: Biomarker model: effect of vemurafenib on pERK in A375 xenograft tumours; assay type: in vivo, mice
In short: (§1)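 A375 xenograft mice given single oral vemurafenib: 15 mg kg⁻¹ with blood and tumour at 1, 2, 6, 12, 24, 48 h; 7.5, 30 or 60 mg kg⁻¹ with sampling at 4, 8, 24 h; n=5 per time point. Tumour biomarkers expressed as percentage of vehicle control. Plasma PK fitted by one-compartment model with saturable absorption; indirect response model links concentration to pMEK, driving pERK; values from model fitting/simulation.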

pRb = assay: Biomarker model: effect of vemurafenib on pRb in A375 xenograft tumours; assay type: in vivo, mice; details: Mus musculus, A-375, read-out: Inhibition of pRb
In short: as §1

[3] = tested on: phospho-(ser217/221)-mitogen-activated protein kinase kinase (pMEK); assay type: in vivo, mice; details: after a 15 mg kg^−1 dose of vemurafenib
In short: as §1

[4] = Pharmacokinetics in xenograft tumour-bearing mice; assay type: in vivo; details: vemurafenib and abemaciclib coadministered; data not shown
Cyclin D1 = assay: Biomarker model: effect of vemurafenib on Cyclin D1 in A375 xenograft tumours; assay type: in vivo, mice
In short: as §1

Total Rb = assay: Abemaciclib-mediated inhibition of Total Rb in xenograft tumours; assay type: in vivo, mice; details: 50 mg kg^−1 every day
In short: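 Colo-205 xenograft mice given abemaciclib 50 mg kg⁻¹ orally once daily for 56 days; tumour collected at 28 and 56 days, n=5 per time point. Tumour lysates assayed for Total Rb alongside pRb, TopoIIα and pHH3. Data were added to a refit of the cell-cycle PK/PD model.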

[5] = tested on: phospho-(ser780)-Rb (pRb); assay type: in vivo, mice; details: Mus musculus, COLO 205, read-out: IC50,Abemaciclib
In short: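 Semimechanistic PK/PD model with four sequential transit compartments (early G1, late G1, S, G2/M). pRb, TopoIIα and pHH3 represent late G1, S and G2/M phase density. Model refitted to colo-205 xenograft biomarker data, including Total Rb after single or daily oral 50 mg kg⁻¹ abemaciclib. Population approach for longitudinal data. IC50 is an estimated model parameter.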

[6] = after a 15 mg kg^−1 dose of vemurafenib
[7] = continuous vemurafenib, at time to resistance (∼30 days), model

| IC50 [5] | SMILES | Progression-free survival (PFS) [1] | Time to resistance (A375 xenograft tumours) | Time of maximum inhibition of pERK [2, 6] | Elevation of pERK over baseline at resistance [2, 7] | inhibition at 15 mg/kg (pRb) | Time of maximum inhibition of pMEK [3] | Pharmacokinetics after coadministration [4] | inhibition at 15 mg/kg (Cyclin D1; Mus musculus, A-375, read-out: Inhibition of Cyclin D1) | Time of maximum inhibition of Cyclin D1 (Cyclin D1; [6]) | Elevation of Cyclin D1 over baseline at resistance (Cyclin D1; [7]) | Inhibition of Total Rb (Total Rb) |
| --- | --- | --- | --- | --- | --- | --- | --- | --- | --- | --- | --- | --- |
|  | CCCS(=O)(=O)Nc1ccc(F)c(C(=O)c2c[nH]c3ncc(-c4ccc(Cl)cc4)cc23)c1F [vemurafenib] | 5.3 months | ~30 days | 2 h | nearly twofold | 50% | 2 h | neither vemurafenib nor abemaciclib exhibited altered pharmacokinetics after coadministration | 33% | 10 h | nearly twofold |  |
| 4.99 ng/mL (≈ 9.85 nM) | CCN1CCN(Cc2ccc(Nc3ncc(F)c(-c4cc(F)c5nc(C)n(C(C)C)c5c4)n3)nc2)CC1 [abemaciclib] |  |  |  |  |  |  | neither vemurafenib nor abemaciclib exhibited altered pharmacokinetics after coadministration |  |  |  | ~40% |
|  | CN(C)/N=N/c1[nH]cnc1C(N)=O [dacarbazine] | 1.6 months |  |  |  |  |  |  |  |  |  |  |
